Results on ten compounds are retold here after ChEMBL document CHEMBL1165965, “Synthesis and structure-activity relationships of 1,2,3,4-tetrahydropyrido[2,3-b]pyrazines as potent and selective inhibitors of the anaplastic lymphoma kinase” (Bioorg Med Chem, 2010).

For assay [1], the target named is Phosphatidylinositol 4,5-bisphosphate 3-kinase catalytic subunit gamma isoform (Homo sapiens) (UniProt P48736). Description: Inhibition of PIK3CG at 1 uM.
Assay [2] deals with TGF-beta receptor type-2 (Homo sapiens) (UniProt P37173). The assay can be described thus: Inhibition of TGFBR2 at 1 uM.
Chain of TGF-beta receptor type-2 (Homo sapiens) (P37173 whole entry): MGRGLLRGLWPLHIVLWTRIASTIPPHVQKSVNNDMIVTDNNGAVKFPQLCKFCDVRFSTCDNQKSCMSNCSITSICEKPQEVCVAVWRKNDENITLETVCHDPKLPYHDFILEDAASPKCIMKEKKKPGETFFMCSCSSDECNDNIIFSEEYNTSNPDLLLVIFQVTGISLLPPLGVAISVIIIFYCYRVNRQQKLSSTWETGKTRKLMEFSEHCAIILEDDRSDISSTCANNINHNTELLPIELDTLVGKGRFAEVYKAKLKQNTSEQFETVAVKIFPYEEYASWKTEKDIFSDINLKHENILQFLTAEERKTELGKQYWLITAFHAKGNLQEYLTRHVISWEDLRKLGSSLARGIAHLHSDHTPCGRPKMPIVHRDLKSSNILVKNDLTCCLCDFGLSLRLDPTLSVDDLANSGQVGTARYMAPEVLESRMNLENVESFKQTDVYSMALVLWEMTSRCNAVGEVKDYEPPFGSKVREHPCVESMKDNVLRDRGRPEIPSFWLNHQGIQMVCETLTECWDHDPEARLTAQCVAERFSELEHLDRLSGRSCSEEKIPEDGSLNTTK
Assay [3] concerns the target T1, Ephrin type-B receptor 2 (Homo sapiens) (UniProt P29323).
T1 sequence (whole entry): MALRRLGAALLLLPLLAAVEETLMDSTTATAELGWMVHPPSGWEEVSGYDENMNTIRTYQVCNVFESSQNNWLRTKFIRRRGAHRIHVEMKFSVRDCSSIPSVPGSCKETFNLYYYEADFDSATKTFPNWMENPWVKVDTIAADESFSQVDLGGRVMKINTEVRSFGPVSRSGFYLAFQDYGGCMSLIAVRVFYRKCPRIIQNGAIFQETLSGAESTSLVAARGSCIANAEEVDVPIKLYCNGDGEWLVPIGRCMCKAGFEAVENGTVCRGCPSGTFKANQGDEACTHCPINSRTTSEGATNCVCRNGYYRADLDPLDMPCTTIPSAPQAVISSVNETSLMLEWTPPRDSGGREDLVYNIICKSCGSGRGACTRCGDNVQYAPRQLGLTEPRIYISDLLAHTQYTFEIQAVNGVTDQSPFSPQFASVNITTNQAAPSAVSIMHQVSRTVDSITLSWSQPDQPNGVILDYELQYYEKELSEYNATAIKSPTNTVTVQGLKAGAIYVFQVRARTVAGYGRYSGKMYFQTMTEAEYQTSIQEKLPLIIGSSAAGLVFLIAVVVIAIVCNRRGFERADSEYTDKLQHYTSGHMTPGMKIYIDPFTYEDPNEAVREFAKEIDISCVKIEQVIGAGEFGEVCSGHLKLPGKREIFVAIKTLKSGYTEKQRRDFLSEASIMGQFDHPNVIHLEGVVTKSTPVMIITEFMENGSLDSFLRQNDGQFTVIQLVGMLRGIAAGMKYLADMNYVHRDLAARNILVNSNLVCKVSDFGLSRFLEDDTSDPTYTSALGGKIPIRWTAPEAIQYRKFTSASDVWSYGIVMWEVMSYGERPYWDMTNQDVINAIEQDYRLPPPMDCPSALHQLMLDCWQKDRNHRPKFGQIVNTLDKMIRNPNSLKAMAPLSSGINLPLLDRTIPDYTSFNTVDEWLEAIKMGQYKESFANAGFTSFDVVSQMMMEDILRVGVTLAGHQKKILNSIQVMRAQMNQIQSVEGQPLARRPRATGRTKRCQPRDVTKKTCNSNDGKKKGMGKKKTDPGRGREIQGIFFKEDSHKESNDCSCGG
Description: Inhibition of EPHB2 at 1 uM. In a few lines: (§1)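 Single-concentration screen using Ambit Bioscience KINOMEscan technology across a panel of 250–400 kinases. Per-kinase inhibition from this screen was summarized as S(90), the fraction of kinases inhibited by more than 90%.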

The target in assay [4] is Mitogen-activated protein kinase 1 (Homo sapiens) (UniProt P28482). Description: Inhibition of ERK2 at 1 uM. In outline: as §1
Chain of Mitogen-activated protein kinase 1 (Homo sapiens) (P28482 whole entry): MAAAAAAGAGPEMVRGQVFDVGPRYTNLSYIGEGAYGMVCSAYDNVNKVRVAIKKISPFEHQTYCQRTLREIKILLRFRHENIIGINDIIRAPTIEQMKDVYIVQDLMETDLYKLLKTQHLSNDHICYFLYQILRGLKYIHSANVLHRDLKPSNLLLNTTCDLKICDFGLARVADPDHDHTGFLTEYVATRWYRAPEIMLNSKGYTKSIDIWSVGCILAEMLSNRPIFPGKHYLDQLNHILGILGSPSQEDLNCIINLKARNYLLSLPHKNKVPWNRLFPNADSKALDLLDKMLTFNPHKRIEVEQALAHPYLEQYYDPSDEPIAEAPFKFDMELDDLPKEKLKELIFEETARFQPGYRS
Assay [5] concerns the target T2, Mitogen-activated protein kinase 15 (Homo sapiens) (UniProt Q8TD08).
T2 sequence (whole entry): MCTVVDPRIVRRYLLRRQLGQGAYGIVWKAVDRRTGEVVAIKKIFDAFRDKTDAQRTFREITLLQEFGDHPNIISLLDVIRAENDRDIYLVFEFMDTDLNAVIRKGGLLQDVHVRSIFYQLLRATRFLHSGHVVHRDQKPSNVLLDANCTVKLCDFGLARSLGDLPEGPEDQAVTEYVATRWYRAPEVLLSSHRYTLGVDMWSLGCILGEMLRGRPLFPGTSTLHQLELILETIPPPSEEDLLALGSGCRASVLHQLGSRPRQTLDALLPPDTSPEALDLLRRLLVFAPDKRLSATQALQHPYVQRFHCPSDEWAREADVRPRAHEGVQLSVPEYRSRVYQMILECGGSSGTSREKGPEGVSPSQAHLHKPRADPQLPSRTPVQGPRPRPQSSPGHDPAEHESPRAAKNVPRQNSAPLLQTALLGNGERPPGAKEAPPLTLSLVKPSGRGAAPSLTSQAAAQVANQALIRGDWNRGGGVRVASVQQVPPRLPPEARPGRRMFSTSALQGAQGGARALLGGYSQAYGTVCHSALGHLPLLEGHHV
Description: Inhibition of ERK8 at 1 uM.

Assay [6] concerns T3, Receptor-type tyrosine-protein kinase FLT3 (Homo sapiens), P36888 [D835Y].
T3 sequence (whole entry): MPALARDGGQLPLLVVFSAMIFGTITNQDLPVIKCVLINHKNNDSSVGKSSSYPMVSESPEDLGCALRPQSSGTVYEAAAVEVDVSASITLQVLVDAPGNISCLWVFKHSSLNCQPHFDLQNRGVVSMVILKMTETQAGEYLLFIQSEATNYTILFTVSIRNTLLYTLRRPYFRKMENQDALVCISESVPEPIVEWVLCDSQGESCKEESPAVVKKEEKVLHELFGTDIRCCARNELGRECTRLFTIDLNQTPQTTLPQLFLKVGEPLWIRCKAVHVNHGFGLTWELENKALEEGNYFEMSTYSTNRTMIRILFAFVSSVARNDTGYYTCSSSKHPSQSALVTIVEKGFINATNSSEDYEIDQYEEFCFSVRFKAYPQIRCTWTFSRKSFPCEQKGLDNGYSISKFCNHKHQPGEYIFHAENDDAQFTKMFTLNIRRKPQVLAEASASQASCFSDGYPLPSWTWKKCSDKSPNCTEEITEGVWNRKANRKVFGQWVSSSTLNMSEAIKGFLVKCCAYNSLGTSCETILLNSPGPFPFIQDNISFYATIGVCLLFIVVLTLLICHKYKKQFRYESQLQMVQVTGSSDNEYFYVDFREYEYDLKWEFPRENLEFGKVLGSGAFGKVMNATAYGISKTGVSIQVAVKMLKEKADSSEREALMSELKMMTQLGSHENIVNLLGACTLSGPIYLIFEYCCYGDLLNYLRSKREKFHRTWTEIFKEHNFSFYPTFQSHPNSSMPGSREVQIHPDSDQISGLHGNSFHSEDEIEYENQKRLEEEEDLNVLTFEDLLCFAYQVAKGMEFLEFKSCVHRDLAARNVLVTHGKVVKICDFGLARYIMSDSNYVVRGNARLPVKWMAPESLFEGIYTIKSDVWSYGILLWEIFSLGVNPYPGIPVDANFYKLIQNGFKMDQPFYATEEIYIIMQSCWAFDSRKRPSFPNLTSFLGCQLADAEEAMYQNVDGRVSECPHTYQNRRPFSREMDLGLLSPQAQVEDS
Description: Inhibition of FLT3 D835Y mutant at 1 uM. In a few lines:
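Single-concentration screen on the Ambit KINOMEscan platform, run against a panel of 250–400 kinases. Per-kinase inhibition was also summarized as S(90), the fraction of kinases inhibited by more than 90%.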

Bounds are passed on as bounds.

Chain of Phosphatidylinositol 4,5-bisphosphate 3-kinase catalytic subunit gamma isoform (Homo sapiens) (P48736 whole entry, looked up, canonical isoform): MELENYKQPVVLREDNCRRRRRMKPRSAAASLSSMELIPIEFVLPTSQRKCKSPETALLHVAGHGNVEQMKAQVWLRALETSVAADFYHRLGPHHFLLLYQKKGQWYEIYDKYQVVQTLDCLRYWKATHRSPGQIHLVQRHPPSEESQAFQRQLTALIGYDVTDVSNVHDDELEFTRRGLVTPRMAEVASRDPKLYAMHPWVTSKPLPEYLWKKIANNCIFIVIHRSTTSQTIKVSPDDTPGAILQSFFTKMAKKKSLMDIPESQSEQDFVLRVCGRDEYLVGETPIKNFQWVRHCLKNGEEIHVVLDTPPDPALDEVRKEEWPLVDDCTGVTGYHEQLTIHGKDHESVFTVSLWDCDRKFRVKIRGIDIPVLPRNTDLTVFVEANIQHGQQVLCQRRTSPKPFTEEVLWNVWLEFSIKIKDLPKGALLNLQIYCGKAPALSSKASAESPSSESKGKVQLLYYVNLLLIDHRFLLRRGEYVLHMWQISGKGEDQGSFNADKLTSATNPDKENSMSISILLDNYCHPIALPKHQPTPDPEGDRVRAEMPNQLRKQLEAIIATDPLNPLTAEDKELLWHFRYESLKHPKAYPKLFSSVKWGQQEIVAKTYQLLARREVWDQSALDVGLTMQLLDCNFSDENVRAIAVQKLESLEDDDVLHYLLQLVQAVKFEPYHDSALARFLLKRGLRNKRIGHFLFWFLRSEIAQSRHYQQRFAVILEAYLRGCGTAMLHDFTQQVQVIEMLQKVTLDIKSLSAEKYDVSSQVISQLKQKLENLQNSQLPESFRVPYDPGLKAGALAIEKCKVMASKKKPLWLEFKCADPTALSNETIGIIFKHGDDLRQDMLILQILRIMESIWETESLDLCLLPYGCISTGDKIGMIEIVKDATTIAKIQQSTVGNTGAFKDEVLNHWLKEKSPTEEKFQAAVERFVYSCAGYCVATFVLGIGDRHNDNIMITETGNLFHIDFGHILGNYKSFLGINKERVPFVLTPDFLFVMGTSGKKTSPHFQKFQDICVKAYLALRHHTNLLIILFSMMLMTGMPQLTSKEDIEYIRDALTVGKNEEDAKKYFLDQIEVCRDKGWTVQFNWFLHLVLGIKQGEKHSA

`FC(F)(F)c1ccc(Cl)cc1CN1CCNc2ncc(-c3ccnc(N4CCNCC4)c3)cc21`: the inhibition in assay [1] is less than 50%; in assay [2], less than 50%; in assay [3] it was less than 50%; in assay [4] it was less than 50%; in assay [5] it was less than 50%; in assay [6] it was 93%.

Turning to `CN1CCN(c2ccc(-c3cnc4c(c3)N(Cc3cc(Cl)ccc3Cl)CCN4)cn2)CC1`, the inhibition was less than 50% in assay [1]; less than 50% in assay [2]; less than 50% in assay [3]; less than 50% in assay [4]; less than 50% in assay [5]; 87% in assay [6].

Take `COC1CCN(C(=O)c2ccc(-c3cnc4c(c3)N(Cc3cc(Cl)ccc3C(F)(F)F)CCN4)cc2)CC1`: the inhibition in assay [2] is less than 50%; in assay [3] it was less than 50%; in assay [4], less than 50%; in assay [6] it was 66.7%.

Consider `O=C(c1ccc(-c2cnc3c(c2)N(Cc2cc(Cl)ccc2C(F)(F)F)CCN3)cc1)N1CCCCC1`, for which the inhibition in assay [2], in assay [3], in assay [4] and in assay [6] was less than 50% throughout.

Regarding `O=C(O)c1ccc(-c2cnc3c(c2)N(Cc2cc(Cl)ccc2C(F)(F)F)CCN3)cc1`, the inhibition in assay [2], in assay [3], in assay [4] and in assay [6] was less than 50% in each case.

Take `CN1CCN(c2ccc(-c3cnc4c(c3)N(Cc3cc(F)ccc3F)CCN4)cn2)CC1`: the inhibition in assay [1] was less than 50%; in assay [2], less than 50%; in assay [3] it was less than 50%; in assay [4], less than 50%; in assay [5], less than 50%; in assay [6], 80.8%.

With `O=C(c1ccc(-c2cnc3c(c2)N(Cc2cc(Cl)ccc2C(F)(F)F)CCN3)cc1)N1CCC(N2CCCC2)CC1`, the inhibition in assay [2] was less than 50%; in assay [3] it was less than 50%; in assay [4], less than 50%; in assay [6], 75.5%.

For the compound `CN1CCN(c2ccc(-c3cnc4c(c3)N(Cc3c(F)ccc(F)c3Cl)CCN4)cn2)CC1`, the inhibition in assay [1], in assay [2], in assay [3], in assay [4], in assay [5] and in assay [6] was less than 50% each time.

In the case of `CC(=O)N1CCN(c2cc(-c3cnc4c(c3)N(Cc3cc(Cl)ccc3C(F)(F)F)CCN4)ccn2)CC1`, the inhibition is less than 50% in assay [1]; less than 50% in assay [2]; less than 50% in assay [3]; less than 50% in assay [4]; less than 50% in assay [5]; 87% in assay [6].

Regarding `CN1CCN(c2ccc(-c3cnc4c(c3)N(Cc3cc(Cl)ccc3C(F)(F)F)CCN4)cn2)CC1`, the inhibition in assay [1] is less than 50%; in assay [2], less than 50%; in assay [3] it was less than 50%; in assay [4], less than 50%; in assay [5] it was less than 50%; in assay [6], 85%.
